# Measurements published in ChEMBL document CHEMBL4689842, “EUbOPEN Chemogenomics Library wave 1” (2021).
# Legend:
# U2OS [1] = assay: Multiplex assay against U2OS; assay type: toxicity, cell-based; conditions: human
# How it was run: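 Hoechst33342, BioTracker Green Microtubule Cytoskeleton Dye, MitoTracker Red and Annexin V Alexa Fluor 680 were added to live cells at seeding, and imaging on a CQ1 microscope at 37°C and 5% CO2 followed compound addition. Gating by CellPathfinder machine learning separated cells into Hoechst high-intensity objects or normal cells, then normal cells into healthy, pyknosed or fragmented nuclei, then pyknosed cells into mitotic or apoptotic. Per cents of healthy-nucleus cells are reported for the tubulin, mitochondrial-mass and membrane-permeability phenotypes.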
# U2OS [2] = assay: Incucyte cell viability with U2OS; assay type: toxicity, cell-based; conditions: human, 10 µM, compound concentration 10 uM; further: filed as whole numbers so only -1 and 0 and 1 occur
# [3] = 24 h, 10 µM, compound concentration 10 uM, replicate 1
# [4] = 24 h, 10 µM, compound concentration 10 uM, replicate 2
# [5] = 48 h, 1 µM, compound concentration 1 uM, replicate 1
# [6] = 48 h, 1 µM, compound concentration 1 uM, replicate 2
# [7] = 48 h, 10 µM, compound concentration 10 uM, replicate 1
# [8] = 48 h, 10 µM, compound concentration 10 uM, replicate 2
structure (smiles),measurement,setting,value
CCCCN(CC)c1nc(C)nc2c1c(C)cn2-c1c(C)cc(C)cc1C.Cl,Population Fragmented Nuclei (%),U2OS [1]; [3],19%
same,Population Healthy Nuclei (%),U2OS [1]; [3],62%
same,Population Hoechst High Intensity Objects (%),U2OS [1]; [3],5%
same,Population Membrane Permeable-Phenotype (%),U2OS [1]; [3],2%
same,Population Mitochondria Different-Phenotype (%),U2OS [1]; [3],48%
same,Population Mitotic Cells (%),U2OS [1]; [3],32%
same,Population Normal (%),U2OS [1]; [3],94%
same,Population Pyknosed Nuclei (%),U2OS [1]; [3],17%
same,Population Tubulin-Different-Phenotype (%),U2OS [1]; [3],26%
same,Total Cell Count,U2OS [1]; [3],152
same,Population Apoptotic (%),U2OS [1]; [4],25%
same,Population Fragmented Nuclei (%),U2OS [1]; [4],8%
same,Population Healthy Nuclei (%),U2OS [1]; [4],80%
same,Population Hoechst High Intensity Objects (%),U2OS [1]; [4],4%
same,Population Membrane Permeable-Phenotype (%),U2OS [1]; [4],3%
same,Population Mitochondria Different-Phenotype (%),U2OS [1]; [4],54%
same,Population Mitotic Cells (%),U2OS [1]; [4],75%
same,Population Normal (%),U2OS [1]; [4],95%
same,Population Pyknosed Nuclei (%),U2OS [1]; [4],11%
same,Population Tubulin-Different-Phenotype (%),U2OS [1]; [4],21%
same,Total Cell Count,U2OS [1]; [4],74
same,Population Apoptotic (%),U2OS [1]; [5],27%
same,Population Fragmented Nuclei (%),U2OS [1]; [5],5%
same,Population Healthy Nuclei (%),U2OS [1]; [5],86%
same,Population Hoechst High Intensity Objects (%),U2OS [1]; [5],3%
same,Population Membrane Permeable-Phenotype (%),U2OS [1]; [5],0%
same,Population Mitochondria Different-Phenotype (%),U2OS [1]; [5],10%
same,Population Mitotic Cells (%),U2OS [1]; [5],72%
same,Population Normal (%),U2OS [1]; [5],96%
same,Population Pyknosed Nuclei (%),U2OS [1]; [5],7%
same,Population Tubulin-Different-Phenotype (%),U2OS [1]; [5],7%
same,Total Cell Count,U2OS [1]; [5],253
same,Population Apoptotic (%),U2OS [1]; [6],28%
same,Population Fragmented Nuclei (%),U2OS [1]; [6],8%
same,Population Healthy Nuclei (%),U2OS [1]; [6],82%
same,Population Hoechst High Intensity Objects (%),U2OS [1]; [6],1%
same,Population Membrane Permeable-Phenotype (%),U2OS [1]; [6],8%
same,Population Mitochondria Different-Phenotype (%),U2OS [1]; [6],14%
same,Population Mitotic Cells (%),U2OS [1]; [6],71%
same,Population Normal (%),U2OS [1]; [6],98%
same,Population Pyknosed Nuclei (%),U2OS [1]; [6],8%
same,Population Tubulin-Different-Phenotype (%),U2OS [1]; [6],13%
same,Total Cell Count,U2OS [1]; [6],170
same,Population Apoptotic (%),U2OS [1]; [7],39%
same,Population Fragmented Nuclei (%),U2OS [1]; [7],18%
same,Population Healthy Nuclei (%),U2OS [1]; [7],68%
same,Population Hoechst High Intensity Objects (%),U2OS [1]; [7],6%
same,Population Membrane Permeable-Phenotype (%),U2OS [1]; [7],4%
same,Population Mitochondria Different-Phenotype (%),U2OS [1]; [7],30%
same,Population Mitotic Cells (%),U2OS [1]; [7],60%
same,Population Normal (%),U2OS [1]; [7],93%
same,Population Pyknosed Nuclei (%),U2OS [1]; [7],12%
same,Population Tubulin-Different-Phenotype (%),U2OS [1]; [7],26%
same,Total Cell Count,U2OS [1]; [7],192
same,Population Apoptotic (%),U2OS [1]; [8],38%
same,Population Fragmented Nuclei (%),U2OS [1]; [8],9%
same,Population Healthy Nuclei (%),U2OS [1]; [8],71%
same,Population Hoechst High Intensity Objects (%),U2OS [1]; [8],5%
same,Population Membrane Permeable-Phenotype (%),U2OS [1]; [8],6%
same,Population Mitochondria Different-Phenotype (%),U2OS [1]; [8],38%
same,Population Mitotic Cells (%),U2OS [1]; [8],61%
same,Population Normal (%),U2OS [1]; [8],94%
same,Population Pyknosed Nuclei (%),U2OS [1]; [8],18%
same,Population Tubulin-Different-Phenotype (%),U2OS [1]; [8],12%
same,Total Cell Count,U2OS [1]; [8],119
same,Growth Rate,"U2OS [2]; 0 h, replicate number 1, timepoint 0 hours",0
same,Growth Rate,"U2OS [2]; 6 h, replicate number 2, timepoint 6 hours",1
same,Growth Rate,"U2OS [2]; 12 h, replicate number 1, timepoint 12 hours",0
same,Growth Rate,"U2OS [2]; 18 h, replicate number 1, timepoint 18 hours",0
same,Growth Rate,"U2OS [2]; 18 h, replicate number 2, timepoint 18 hours",1
same,Growth Rate,"U2OS [2]; 24 h, replicate number 1, timepoint 24 hours",0
same,Growth Rate,"U2OS [2]; 24 h, replicate number 2, timepoint 24 hours",1
